From ChEMBL document CHEMBL1145129, “Design, synthesis, and anticancer properties of 4,4'-dihydroxybenzophenone-2,4-dinitrophenylhydrazone and analogues” (J Med Chem, 2003)
Converted amounts (≈) assume the structure as drawn.

Assays:
[1] = tested on: breast cancer cells (Homo sapiens); assay: In vitro cytotoxicity in Human breast tumor cells
Homo sapiens [2] = species on record: Homo sapiens; assay: In vitro cytotoxicity in Human ovary tumor cells; type: functional; conditions: Female gonad
Procedure, shortened: (§1)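 Fresh surgical human tumor specimens minced to ≤0.1 mm fragments in RPMI-1640 with 10% FBS, streptomycin and penicillin (10⁶–10⁸ cells/mL), explanted into slide flasks. Exposed 24 h at 37 °C, 5% CO₂, to test agent 0.1–20 μg/mL (≥5 doses over 3 logs), in duplicate. Washed, recultured 7–14 days, fixed, HPF cell counts vs control; IC50 (SD) from percent growth.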

Melanoma tumor cell line [3] = assay: In vitro cytotoxicity against Human melanoma tumor cells.; type: functional, cell-based
Procedure, shortened: as §1

Homo sapiens [4] = species on record: Homo sapiens; assay: In vitro cytotoxicity against Human lung tumor cells.; type: functional
Procedure, shortened: as §1

Homo sapiens [5] = species on record: Homo sapiens; assay: In vitro cytotoxicity against Human lung tumor cells; Not available.; type: functional
Procedure, shortened: as §1

[6] = In vitro cytotoxicity in Human breast tumor cells; type: functional, cell-based
Procedure, shortened: as §1

Colon carcinoma cell = assay: In vitro cytotoxicity was tested in human colon tumor cells; type: functional, cell-based
Procedure, shortened: as §1

Melanoma tumor cell line [7] = assay: In vitro cytotoxicity against Human melanoma tumor cells; Not available.; type: functional, cell-based
Procedure, shortened: as §1

[8] = In vitro cytotoxicity in K 1735 M2 cell line; type: functional
MDA-MB-435 = assay: In vitro cytotoxicity in MDA-MB-435 cell line; type: functional, cell-based; conditions: Homo sapiens
Procedure, shortened: (§2)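 Established tumor lines kept in RPMI-1640 with 10% fetal calf serum and penicillin/streptomycin at 36 °C, 10% CO₂. Seeded 2000–3000 cells/well; hydrazone-containing medium added after 18 h, then 36 h further culture. Viable cells read by MTT absorbance at 570 nm; cytostasis (%) = (1 − A_treated/A_control) × 100.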

[9] = In vitro cytotoxicity in FDCP-1 cell line; conditions: Mus musculus, FDC-P1
[10] = In vitro cytotoxicity in B 16 F10 cell line; conditions: Mus musculus, B16-F10
[11] = In vitro cytotoxicity in KM 12L4 cell line; type: functional, cell-based; conditions: Homo sapiens
Procedure, shortened: as §2

[12] = In vitro cytotoxicity in SN 12 PM6 cell line; type: functional, cell-based; conditions: Homo sapiens
Procedure, shortened: as §2

| Structure (SMILES) | IC50 [1] | IC50 (Homo sapiens [2]) | IC50 (Melanoma tumor cell line [3]) | IC50 (Homo sapiens [5]) | IC50 [6] | IC50 (Colon carcinoma cell) | IC50 (Melanoma tumor cell line [7]) | further results |
| --- | --- | --- | --- | --- | --- | --- | --- | --- |
| O=[N+]([O-])c1ccc(NN=C(c2ccccc2)c2ccccc2)c([N+](=O)[O-])c1 | > 5 µg/mL | > 10 µg/mL | > 10 µg/mL | – | – | – | – | IC50 (Homo sapiens [4]): > 5 µg/mL |
| CC(=O)Nc1ccc(C(=NNc2ccc([N+](=O)[O-])cc2[N+](=O)[O-])c2ccc(NC(C)=O)cc2)cc1 | – | > 10 µg/mL | > 10 µg/mL | Not Active | > 10 µg/mL | > 10 µg/mL | – | – |
| O=[N+]([O-])c1ccc(N(Cc2ccccc2)N=c2c3ccccc3oc3ccccc23)c([N+](=O)[O-])c1 | – | > 10 µg/mL | > 10 µg/mL | Not Active | > 10 µg/mL | – | – | – |
| CCN(CC)c1ccc(C(=NNc2ccc([N+](=O)[O-])cc2[N+](=O)[O-])c2ccc(N(CC)CC)cc2)cc1 | – | – | 5 µg/mL (≈ 9.91 µM) | Not Active | > 7 µg/mL | > 10 µg/mL | – | – |
| O=[N+]([O-])c1ccc(N/N=C(\c2ccccc2)c2ccc(O)cc2)c([N+](=O)[O-])c1 | 5 µg/mL (≈ 13.2 µM) | 0.3 µg/mL (≈ 0.793 µM) | > 10 µg/mL | Not Active | – | 0.5 µg/mL (≈ 1.32 µM) | – | – |
| O=[N+]([O-])c1ccc(N/N=C2\c3ccccc3-c3cccc(O)c32)c([N+](=O)[O-])c1 | – | – | – | Not Active | 7.5 µg/mL (≈ 19.9 µM) | > 5 µg/mL | Not Active | – |
| O=[N+]([O-])c1ccc(/N=N/c2c3ccccc3c3c4c(cccc24)NN3)c([N+](=O)[O-])c1 | – | > 5 µg/mL | – | Not Active | > 5 µg/mL | > 5 µg/mL | Not Active | – |
| O=[N+]([O-])c1ccc(NN=C2c3cc(O)ccc3-c3ccc(O)cc32)c([N+](=O)[O-])c1 | – | 0.08 µg/mL (≈ 0.204 µM) | 4.1 µg/mL (≈ 10.5 µM) | – | 0.05 µg/mL (≈ 0.127 µM) | 0.06 µg/mL (≈ 0.153 µM) | – | IC50 (Homo sapiens [4]): > 10 µg/mL |
| Cc1ccc(NN=C(c2ccc(O)cc2)c2ccc(O)cc2)c(C)c1 | 10 µg/mL (≈ 30.1 µM) | – | – | Not Active | – | – | Not Active | – |
| COc1ccc2c(=NNc3ccc([N+](=O)[O-])cc3[N+](=O)[O-])c3ccc(OC)cc3oc2c1 | – | – | – | Not Active | > 5 µg/mL | – | Not Active | IC50 [8]: 0.64 µg/mL (≈ 1.47 µM); IC50 (MDA-MB-435): 0.41 µg/mL (≈ 0.94 µM); IC50 [9]: 0.95 µg/mL (≈ 2.18 µM); IC50 [10]: 0.44 µg/mL (≈ 1.01 µM); IC50 [11]: 1.57 µg/mL (≈ 3.6 µM); IC50 [12]: 0.62 µg/mL (≈ 1.42 µM) |
| Nc1ccc(/C(=N/Nc2ccc([N+](=O)[O-])cc2[N+](=O)[O-])c2ccccc2N)cc1 | – | 2 µg/mL (≈ 5.1 µM) | 6 µg/mL (≈ 15.3 µM) | Not Active | 0.7 µg/mL (≈ 1.78 µM) | 8 µg/mL (≈ 20.4 µM) | – | – |
| O=[N+]([O-])c1ccc(/N=N/c2c3ccccc3c(O)c3c(O)c(O)ccc23)c([N+](=O)[O-])c1 | – | > 10 µg/mL | > 5 µg/mL | – | 0.007 µg/mL (≈ 0.0167 µM) | 0.25 µg/mL (≈ 0.595 µM) | – | IC50 (Homo sapiens [4]): > 10 µg/mL |
| O=[N+]([O-])c1ccc(/N=N/c2c3ccccc3c(O)c3c(O)c4ccccc4cc23)c([N+](=O)[O-])c1 | – | – | – | – | 0.3 µg/mL (≈ 0.66 µM) | – | Not Active | IC50 (Homo sapiens [4]): 0.1 µg/mL (≈ 0.22 µM) |
| O=[N+]([O-])c1ccc(N/N=C(\c2ccccc2)c2ccc(O)cc2O)c([N+](=O)[O-])c1 | 0.5 µg/mL (≈ 1.27 µM) | – | – | Not Active | – | – | Not Active | – |
| O=[N+]([O-])c1ccc(NN=C(c2ccc(O)cc2O)c2ccc(O)cc2O)c([N+](=O)[O-])c1 | > 10 µg/mL | 0.03 µg/mL (≈ 0.0704 µM) | – | – | – | > 5 µg/mL | Not Active | IC50 (Homo sapiens [4]): > 5 µg/mL |
| COc1ccc(C(=NNc2ccc([N+](=O)[O-])cc2[N+](=O)[O-])c2ccc(OC)cc2O)c(O)c1 | 1.5 µg/mL (≈ 3.3 µM) | > 5 µg/mL | – | Not Active | – | 4.5 µg/mL (≈ 9.9 µM) | Not Active | – |
| Nc1ccc2c(NNc3ccc([N+](=O)[O-])cc3[N+](=O)[O-])c3cc(N)ccc3c(/N=N/c3ccc([N+](=O)[O-])cc3[N+](=O)[O-])c2c1 | – | > 5 µg/mL | – | Not Active | > 5 µg/mL | > 5 µg/mL | Not Active | – |
